From ChEMBL document CHEMBL1157609, “Discovery of vaniprevir (MK-7009), a macrocyclic hepatitis C virus NS3/4a protease inhibitor” (J Med Chem, 2010)

Assays:
Hepatitis C virus [1] = assay: Antiviral activity against HCV Con1 infected in human HuH7 cells assessed as inhibition of viral replication after 24 hrs by replicon assay in presence of 50% normal human serum; format: functional, organism-based, Hepacivirus hominis; details: Con1, Huh-7, 24 h
Outline: (§1)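 Huh-7 cells stably carrying a bicistronic replicon (1b con1 or 2a JFH) seeded at 20000 cells/well and held 24 h at 37 °C/5% CO2 in DMEM with 10% FBS or 50% NHS. Compound added in DMSO (1% final) for a further 24 h. Cells fixed and permeabilized. Replicon RNA quantified by in situ hybridization of a radiolabeled neomycin-resistance probe (50 °C, 18 h), followed by RNase A treatment.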

[2] = Drug level in Sprague-Dawley rat liver at 5 mg/kg, po after 4 hrs by LC/MS analysis; format: ADME, organism-based; parameters: dose 5 mg/kg, route oral; details: read-out: Drug uptake
Outline: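 Rats given a single oral dose as a PEG400 solution (2.0 mL/kg). Liver collected at the terminal time point and homogenized in buffer. Drug extracted liquid-liquid and quantified by LC/MS against standards and QCs.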

Hepatitis C virus [3] = assay: Antiviral activity against HCV JFH-1 infected in human HuH7 cells assessed as inhibition of viral replication after 24 hrs by replicon assay in presence of 10% fetal bovine serum; format: functional, organism-based, Hepacivirus hominis; details: JFH-1, Huh-7, 24 h; outline: as §1
[4] = Inhibition of HCV1b BK full length NS3/4A protease expressed in Escherichia coli after 1 hr by time-resolved fluorescence assay; parameters: species or system Hepatitis C virus (isolate BK)
Outline: (§2)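 Full-length NS3/4A (1b BK or 2a JFH) purified from E. coli. TRF peptide substrate added at 100 nM final. Reaction run 1 h at RT, then quenched with 500 mM MES pH 5.5. Read at ex 340/em 615 nm with 400 μs delay. Ki from a four-parameter fit.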

[5] = Inhibition of HCV JFH-1 full length NS3/4A protease expressed in Escherichia coli after 1 hr by time-resolved fluorescence assay; parameters: species or system Hepatitis C virus JFH-1; outline: as §2
Hepatitis C virus [6] = assay: Antiviral activity against HCV Con1 infected in human HuH7 cells assessed as inhibition of viral replication after 24 hrs by replicon assay in presence of 10% fetal bovine serum; format: functional, organism-based, Hepacivirus hominis; details: Con1, Huh-7, 24 h; outline: as §1
[7] = Drug level in Sprague-Dawley rat liver at 5 mg/kg, po after 24 hrs by LC/MS analysis; format: ADME, organism-based; parameters: dose 5 mg/kg, route oral; details: read-out: Drug uptake
Outline: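 Single oral dose given as a PEG400 solution (2.0 mL/kg). Liver was collected at the terminal time point, homogenized in buffer, and processed by liquid-liquid extraction. Drug was quantified by LC/MS against standards and QCs.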

[8] = AUC in Beagle dog at 5 mg/kg, po by LC/MS analysis; format: ADME, organism-based, Canis lupus familiaris; parameters: dose 5 mg/kg, route oral; details: plasma
[9] = Drug level in Beagle dog liver at 5 mg/kg, po after 2 hrs by LC/MS analysis; format: ADME, organism-based, Canis lupus familiaris; parameters: dose 5 mg/kg, route oral; details: read-out: Drug uptake
[10] = Drug level in Beagle dog liver at 5 mg/kg, po after 24 hrs by LC/MS analysis; format: ADME, organism-based, Canis lupus familiaris; parameters: dose 5 mg/kg, route oral; details: read-out: Drug uptake
[11] = AUC in monkey at 5 mg/kg, po by LC/MS analysis; format: ADME, organism-based, Macaca mulatta; parameters: dose 5 mg/kg, route oral; details: rhesus monkey, plasma
[12] = Drug level in monkey liver at 5 mg/kg, po after 2 hrs by LC/MS analysis; format: ADME, organism-based, Macaca mulatta; parameters: dose 5 mg/kg, route oral; details: rhesus monkey, read-out: Drug uptake
[13] = AUC in chimpanzee at 10 mg/kg, po by LC/MS analysis; format: ADME, organism-based, Pan troglodytes; parameters: dose 10 mg/kg, route oral; details: plasma
Outline: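 Two chimpanzees dosed orally by voluntary ingestion in a chocolate milk vehicle (0.67 mL/kg). Blood sampled at multiple times up to 24 h. Plasma analysed by liquid-liquid extraction and LC/MS against standards and QCs. Pharmacokinetic parameters calculated from the concentration data.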

concentration at 4 h [2] | IC50 (Hepatitis C virus [3]) | IC50 (Hepatitis C virus [6]) | concentration at 24 h [7] | AUC [8] | concentration at 2 h [9] | concentration at 24 h [10] | AUC [11] | concentration at 2 h [12] | AUC [13] | SMILES | IC50 (Hepatitis C virus [1]) | Ki [4] | Ki [5]
910 nM | 150 nM | 7 nM |  |  |  |  |  |  |  | C=C[C@@H]1C[C@]1(NC(=O)[C@@H]1C[C@@H]2CN1C(=O)[C@H](C(C)(C)C)NC(=O)OCCC/C=C/c1cccc3c1CN(C3)C(=O)O2)C(=O)NS(=O)(=O)C1CC1 | 32 nM | 0.05 nM | 2.6 nM
440 nM |  | 12 nM |  |  |  |  |  |  |  | C=C[C@@H]1C[C@]1(NC(=O)[C@@H]1C[C@@H]2CN1C(=O)[C@H](C(C)C)NC(=O)OCCC/C=C/c1cccc3c1CN(C3)C(=O)O2)C(=O)NS(=O)(=O)C1CC1 | 28 nM | 0.04 nM | 
450 nM |  | 28 nM |  |  |  |  |  |  |  | C=C[C@@H]1C[C@]1(NC(=O)[C@@H]1C[C@@H]2CN1C(=O)[C@H](C(C)(C)C)NC(=O)OCCC/C=C/c1cccc(c1)CN(C)C(=O)O2)C(=O)NS(=O)(=O)C1CC1 | 42 nM | 0.14 nM | 
520 nM | 66 nM | 7 nM |  |  |  |  |  |  |  | C=C[C@@H]1C[C@]1(NC(=O)[C@@H]1C[C@@H]2CN1C(=O)[C@H](C(C)(C)C)NC(=O)OCCCCCc1cccc3c1CN(C3)C(=O)O2)C(=O)NS(=O)(=O)C1CC1 | 27 nM | 0.04 nM | 0.9 nM
3500 nM |  | 26 nM |  |  |  |  |  |  |  | C=C[C@@H]1C[C@]1(NC(=O)[C@@H]1C[C@@H]2CN1C(=O)[C@H](C(C)(C)C)NC(=O)OCCC/C=C/c1cccc3c1CN(CC3)C(=O)O2)C(=O)NS(=O)(=O)C1CC1 | 140 nM | 0.15 nM | 
 |  | 98 nM |  |  |  |  |  |  |  | C=C[C@@H]1C[C@]1(NC(=O)[C@@H]1C[C@@H]2CN1C(=O)[C@H](C(C)(C)C)NC(=O)OCCC/C=C/c1ccccc1CN(C)C(=O)O2)C(=O)NS(=O)(=O)C1CC1 | 610 nM | 1.6 nM | 
230 nM |  | 5 nM |  |  |  |  |  |  |  | C=C[C@@H]1C[C@]1(NC(=O)[C@@H]1C[C@@H]2CN1C(=O)[C@H](C(C)(C)C)NC(=O)OCCCC/C=C/c1cccc3c1CN(C3)C(=O)O2)C(=O)NS(=O)(=O)C1CC1 | 19 nM | 0.03 nM | 
 |  | 730 nM |  |  |  |  |  |  |  | C=C[C@@H]1C[C@]1(NC(=O)[C@@H]1C[C@@H]2CN1C(=O)[C@H](C(C)(C)C)NC(=O)OCCC/C=C/c1cccc3c1CCN(C3)C(=O)O2)C(=O)NS(=O)(=O)C1CC1 | 2900 nM | 8.3 nM | 
10700 nM | 140 nM | 10 nM |  |  |  |  |  |  |  | CC[C@@H]1C[C@]1(NC(=O)[C@@H]1C[C@@H]2CN1C(=O)[C@H](C(C)(C)C)NC(=O)OCCCCCc1cccc3c1CN(C3)C(=O)O2)C(=O)NS(=O)(=O)C1CC1 | 35 nM | 0.18 nM | 4 nM
 |  | 16 nM |  |  |  |  |  |  |  | C=C[C@@H]1C[C@]1(NC(=O)[C@@H]1C[C@@H]2CN1C(=O)[C@H](C(C)(C)C)NC(=O)OCC/C=C/c1cccc3c1CN(C3)C(=O)O2)C(=O)NS(=O)(=O)C1CC1 | 390 nM | 0.1 nM | 
460 nM |  | 6 nM |  |  |  |  |  |  |  | C=C[C@@H]1C[C@]1(NC(=O)[C@@H]1C[C@@H]2CN1C(=O)[C@H](CCCC)NC(=O)OCCC/C=C/c1cccc3c1CN(C3)C(=O)O2)C(=O)NS(=O)(=O)C1CC1 | 26 nM | 0.05 nM | 
 |  | 4 nM |  |  |  |  |  |  |  | C=C[C@@H]1C[C@]1(NC(=O)[C@@H]1C[C@@H]2CN1C(=O)[C@H](C1CCCC1)NC(=O)OCCC/C=C/c1cccc3c1CN(C3)C(=O)O2)C(=O)NS(=O)(=O)C1CC1 | 23 nM | 0.04 nM | 
9900 nM | 9 nM | 3 nM | 400 nM | 1.2 µM·h | 34 µM | 500 nM | 0.05 µM·h | 3000 nM | 5.2 µM·h | CC[C@@H]1C[C@]1(NC(=O)[C@@H]1C[C@@H]2CN1C(=O)[C@H](C(C)(C)C)NC(=O)OCC(C)(C)CCCCc1cccc3c1CN(C3)C(=O)O2)C(=O)NS(=O)(=O)C1CC1 [VANIPREVIR] | 19 nM | 0.05 nM | 0.9 nM
140 nM |  | 3 nM |  |  |  |  |  |  |  | C=C[C@@H]1C[C@]1(NC(=O)[C@@H]1C[C@@H]2CN1C(=O)[C@H](C(C)(C)C)NC(=O)OCCCCC/C=C/c1cccc3c1CN(C3)C(=O)O2)C(=O)NS(=O)(=O)C1CC1 | 23 nM | < 0.02 nM | 
1600 nM |  | 4 nM |  |  |  |  |  |  |  | C=C[C@@H]1C[C@]1(NC(=O)[C@@H]1C[C@@H]2CN1C(=O)[C@H](C1(C)CCCCC1)NC(=O)OCCC/C=C/c1cccc3c1CN(C3)C(=O)O2)C(=O)NS(=O)(=O)C1CC1 | 38 nM | 0.06 nM | 
3800 nM | 720 nM | 29 nM |  |  |  |  |  |  |  | CC[C@@H]1C[C@]1(NC(=O)[C@@H]1C[C@@H]2CN1C(=O)[C@H](C(C)(C)C)NC(=O)OCCC/C=C/c1cccc3c1CN(C3)C(=O)O2)C(=O)NS(=O)(=O)C1CC1 | 110 nM | 0.45 nM | 19 nM
2800 nM |  | 3 nM |  |  |  |  |  |  |  | C=C[C@@H]1C[C@]1(NC(=O)[C@@H]1C[C@@H]2CN1C(=O)[C@H](C1CCCCC1)NC(=O)OCCC/C=C/c1cccc3c1CN(C3)C(=O)O2)C(=O)NS(=O)(=O)C1CC1 | 24 nM | 0.02 nM | 
